Test system: MS2 coat protein
Test: apparent Kd, MS2 coat protein; higher = weaker binding; RNA-MaP array; FMN 200 µM where present
Method in brief: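 Each design was made on Illumina sequencing-chip clusters by stalled E. coli RNA polymerase and titrated with SNAP-549-labelled MS2 coat protein from 0.7 or 1.5 nM, doubling to 3 µM, in the absence and then the presence of constant ligand. The buffer was 100 mM Tris-HCl pH 7.5, 80 mM KCl, 4 mM MgCl2, BSA, DTT, yeast tRNA and Tween-20. The apparent Kd is the median of filtered per-cluster fits of binding curves, with green signal normalised to red-channel RNA signal and control-cluster median Fmax.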

[1] = designed as: OFF switch for flavin mononucleotide, no ligand
[2] = ligand present: flavin mononucleotide, designed as: OFF switch for flavin mononucleotide
[3] = designed as: ON switch for flavin mononucleotide, no ligand
[4] = ligand present: flavin mononucleotide, designed as: ON switch for flavin mononucleotide

| Sequence | apparent Kd [1] [nM] | apparent Kd [2] [nM] | apparent Kd [3] [nM] | apparent Kd [4] [nM] |
| --- | --- | --- | --- | --- |
| CUGCCGUAGGAGAAGGACGGCGGGUUAUUUUUGUACAUGAGGAUCACCCAUGUAGGAUAUCCUACGUCAGGCGGCCUACUACAG | 13.7 | 19.8 | – | – |
| CUGCCUUAUGUAGGAUAUGCAUAGCAUUGCUAUGCAGAAGGACAUGAGGAUCACCCAUGUAUGUUAUCAAUACAUAUCUGGCAG | 17.5 | 54.5 | – | – |
| CUGCGGUCAGGAUAUGCAUGGCGGGACUUGCGUCGUGGCGUGGAGAAGGGACAUGAGGAUCACCCAUGUGGAGA | 67.9 | 42.3 | – | – |
| CUGCUCCGUGUAGGAUAUGCAUACUCCCAUUAUGCAGAAGGACAUGAGGAUCACCCAUGUAUGUUAUUAUCAUGUGUUGCGUGC | 42.5 | 185 | – | – |
| CUGGAAGUCGUAGGAUAUGGUGAUGUACAUGAGGAUCACCCAUGUCCGUCUUCUCUCACAAGAUGCCAGAAGGACGACUUCCGG | – | – | 625 | 101 |
| CUGGAUCACGCAGGAUAUUACAUGAGGAUCACCCAUGUCAGAACUGCAAUAUCGUCUCCUCGUUGUGAGAAGGGCGGAAUCAUA | 13.8 | 19.9 | – | – |
| CUGGAUGUCGAGGAUAUGCACCGGCUCGCUGACGCAGAAGGCGACACAUGAGGAUCACCCAUGUCGGUUCGCGA | 18.6 | 42 | – | – |
| CUGUACUGAGGAUAUACAUGAGGAUCACCCAUGUGUUCGAUACUAGUGAGGUCGAUUAGUAGAAGGCAGUACAG | 23 | 242 | – | – |
| CUGUAGAUAUCAGGAUAUCUAUUUCCUACAUGAGGAUCACCCAUGUAGGUGAUCACCCAAGUAAAGGAGAAGGGAUAUCUAUAG | – | – | 65 | 23.2 |
| CUGUUAUAGAUCCAUUUUUUCAACAUGAGGAUCACCCAUGUGCAGGAUAUCGUGAUUAUUUUCAUCGAGAAGGGCAUAAUCACG | 46.6 | 51 | – | – |
| CUGUUAUAGGUCCAGAAUUACAACAUGAGGAUCACCCAUGUGCAGGAUAUCGAGUUAAUUUUCAACGAGAAGGGCAUAGUCACG | 35.9 | 67.6 | – | – |
| CUGUUAUUGAUCCAUUUUUUCAACAUGAGGAUCACCCAUGUGCAGGAUAUCUUGUUUAUUUUCAUCGAGAAGGGCAUAUUCACG | 159 | 196 | – | – |
| CUGUUCCGUGUAGGAUAUGCAUAUUCUCAUUAUGCAGAAGGACAUGAGGAUCACCCAUGUAUGUUAUUAUCAUAUGUUACAUGU | 37.5 | 321 | – | – |
| CUGUUCUGUGUAGGAUAUGCAUAUUCCCAUUAUGCAGAAGGACAUGAGGAUCACCCAUGUAUGUUAUUAUCAUGUGUUACAUGC | 37.6 | 146 | – | – |
| CUGUUUCGUGUAGGAUAUGCAUAUUCCCAUUAUGCAGAAGGACAUGAGGAUCACCCAUGUAUGUUAUUAUCAUGUGUUACAUGC | 51 | 432 | – | – |
| CUUAAAGACGAGAAGGCUGAUUUGACAUGAGCGUCAGCCGUGUAACAUGAGGAUCACCCAUGUGCGGAGGAUAUUGAUCUUGAG | – | – | 12.3 | 13.9 |
| CUUAGGUGUACAUGAGGAUCACCCAUGUCCCUGGUCAUUAGACAGGAUAUAUGGGCGGUCGCUUCAUAGAAGGGUUAAAUGGGU | – | – | 837 | 780 |
| CUUAUACAUGAGGAUCACCCAUGUUAGGAUAUUCGCCCGCAUUGGAAGUCCGGUCUUGGAAGAAGGAACGUGGG | 36.8 | 59.1 | – | – |
| CUUAUGUAAGGAUAUCAGUAGUAAAAAAAUAAAAUUACUACUGAGAAGGUACAUGAGGAUCACCCAUGUAUCAA | 27.6 | 30.4 | – | – |

| Sequence | apparent Kd [1] [nM] | apparent Kd [2] [nM] | apparent Kd [3] [nM] | apparent Kd [4] [nM] |
| --- | --- | --- | --- | --- |
| CUUAUGUGAGGAUAUCAGUAGUAAAAAAAUAAAAUUACUACUGAGAAGGCACAUGAGGAUCACCCAUGUCUUUC | 33 | 37.8 | – | – |
| CUUGGGUGGCUGGAGGAUAUUCGAGUGGUAACAUGAGGAUCACCCAUGUGUCGCGCGGUACACGAGGAGAAGGCUGGCGGCCGGC | – | – | 146 | 54.6 |
| CUUUAGCUAGGAUAUACAUGAGGAUCACCCAUGUUAGCGGUCAAUUGGGCCGCGGGUUGUAGAAGGAGCAUUAA | 32.5 | 53.4 | – | – |
| CUUUAUCACUAUACAUGAGGAUCACCCAUGUUAUCAUCAUGAGAGGAUAUCGUAUUUGGAUUUUUCGAGAAGGCUCUUUUGUAU | – | – | 108 | 77.1 |
| CUUUCGUGAGGAUAUGUGGCUUAAAUCGUGAGAUCGAGGCUACAGAAGGCACAUGAGGAUCACCCAUGUUCCUC | 36 | 569 | – | – |
| CUUUUGUGAGGAUAUCAGUAGUAAAAUAAUAAUAUUACUACUGAGAAGGCACAUGAGGAUCACCCAUGUUCCUC | 40.5 | 267 | – | – |
| CUUUUGUGAGGAUAUCAGUAGUAAAUAAAUAAAAUUACUACUGAGAAGGCACAUGAGGAUCACCCAUGUUCCUU | 14.7 | 28.4 | – | – |
| CUUUUGUGAGGAUAUCAGUAGUAAAUAAAUAAAUUAACUACUGAGAAGGCACAUGAGGAUCACCCAUGUUCCUU | 13 | 29.4 | – | – |
| CUUUUGUGAGGAUAUCAGUAGUAAUACAAUAGUAUUACUACUGAGAAGGCACAUGAGGAUCACCCAUGUUCCUC | 45 | 162 | – | – |
| CUUUUGUGAGGAUAUCUGUAGUAAAAAAAUAAAAUUACUACUGAGAAGGCACAUGAGGAUCACCCAUGUUCCUC | 39.6 | 181 | – | – |
| CUUUUGUGAGGAUAUUAGUAGUAAAUGAAUAAAAUUAUUACUGAGAAGGUACAUGAGGAUCACCCAUGUUCCUC | 16.8 | 24.6 | – | – |
| CUUUUGUUAGGAUAUUAGUAGUAAAUAAAUAAAAUUACUACUGAGAAGGCACAUGAGGAUCACCCAUGUUCCUC | 26 | 31.4 | – | – |
| GAAAAACAUGAGGAUCACCCAUGUGAGAAUAUGGGAGGAUAUACGAGGACGAGAGUCAAGGUAGAAGGCCUAAAAG | – | – | 96.3 | 15.2 |
| GAAAAACAUGAGGAUCACCCAUGUGUAAACAAGGGAGGAUAUACAAAGACGUAAGUCAAAGUAGAAGGCCUAAAAG | – | – | 25 | 9.6 |
| GAAAACGCAGAGGAUAUUCCAGAUCUAAGCUGCGAAGAAGGCUGCACAUGAGGAUCACCCAUGUGGUCUUUAAA | 18.8 | 116 | – | – |
| GAAAACUGAGGAUAUACAUGAGGAUCACCCAUGUAGGUACGGCUUCUACAUUCGUCAUGUAGAAGGCAGUAUAA | 18.1 | 15.7 | – | – |
| GAAAGAAAUCCAACAUGAGGAUCACCCAUGUUAGGCCAGUGGCAGGAUAUGGUGGGACUGAUGCACCAGAAGGGUCAGGUGGGC | – | – | 17.9 | 10 |
| GAAAUUCGGGCAGGAUAUGGGUGCCGUCAAGACAUGAGGAUCACCCAUGUCCCAUGCACGAGCGCUCAGAAGGGCUCAUUGCAG | – | – | 20.8 | 22 |
| GAACGGUGAGCAGGAUAUCCACAUUGUCUCCUACAUGAGGAUCACCCAUGUGGAGAAGGGUUUAUAAGUUCGUGUAUACUCAAC | 6.35 | 6.9 | – | – |

| Sequence | apparent Kd [1] [nM] | apparent Kd [2] [nM] | apparent Kd [3] [nM] | apparent Kd [4] [nM] |
| --- | --- | --- | --- | --- |
| GAACUGAAGCUUAGCUUUAGUCGUACAUGAGGAUCACCCAUGUAGGAUAUGGUAGGCAUAGCUUACUAGAAGGAUAGAGUGAUC | 198 | 69.6 | – | – |
| GAACUGAGGCAAAGCUUUAGUCGUACAUGAGGAUCACCCAUGUAGGAUAUGGUAGGCUUUGCUUACCAGAAGGACAGAGUGAUC | 102 | 139 | – | – |
| GAAGCAUCCAAUAACAUGAGGAUCACCCAUGUCAAAAGACGGGAGGAUAUUGAUCUGAAGAAGAUCAAGAAGGCCUGGUGCUAA | – | – | 10.1 | 7.35 |
| GAAUAACAUGAGGAUCACCCAUGUGAUUCGCAUGUAGGAUAUGGGCACGCGCCCGCGUGUCCAGAAGGACAGGCUA | – | – | 154 | 130 |
| GAAUAAUUGAUCCAAUUUAACUACAUGAGGAUCACCCAUGUGCAGGAUAUCGUAAUAUUUAUUUUCGAGAAGGGCAAGAACGGU | 162 | 320 | – | – |
| GAAUGAGAGCAGGAUAUCUUAUAAUUGUAUGAAAGAGAAGGGCUCACAUGAGGAUCACCCAUGUGGUCCUAGAU | 42 | 299 | – | – |
| GAAUGUUGGCUAGGAUAUGCAUUUUGAGAGGUAGCAGAAGGAGCGCACAUGAGGAUCACCCAUGUUAGCAUUGGGCGUCUCUCA | 5.76 | 16.3 | – | – |
| GACAUUGGCAAGAAGGCAAACAUGAGGAUCACCCAUGUUCUGCAUGUAUAUUGAGGAUAUUGCCAAUGUAUGUGGAUCACCCAA | 6.36 | 23.3 | – | – |
| GACCUACAUGAGGAUCACCCAUGUCAGGAUAUUUAACCGAUGUCACCCAUCGGUCCUUAGAGAAGGGAUGUGGC | 15 | 14.9 | – | – |
| GACCUACAUGAGGAUCACCCAUGUGAGGAUAUAUUGUUAUUUUUAAUAUUUUUUAGUGGUAGAAGGCGCGUGAU | 18.4 | 17.3 | – | – |
| GACUACGAGGGAGGAUAUCCUCAUUAAAAUGGUGGAGAAGGCCCUCUACAUGAGGAUCACCCAUGUAUCGCUAUAGUCAGAAAU | – | – | 10.8 | 6.53 |
| GACUGACAUGAGGAUCACCCAUGUAUUCGAGCAUGAGGAUAUAUGACUCGUCAUCGGCGGAUAGAAGGCAUGGUUG | – | – | 162 | 212 |
| GACUGAUUGUAGAAGGUACUUAAUACUCAUGUAACAUGAGGAUCACCCAUGUAUCAACAAUAUUGUAAGGAUAUACAUAUCUCA | – | – | 231 | 103 |
| GACUGCCGAGGAUAUACAUGAGGAUCACCCAUGUGCUUCAGCAUUUUUUAAUGCAUGGGUAGAAGGCGGUAGUU | 35.4 | 60.7 | – | – |
| GACUUGCAGCUAGGAUAUGGGCGAUCACAUGAGGAUCACCCAUGUCAACAUCAAAACAAGAUUAACCAGAAGGAGCCGCGGGCU | – | – | 17.3 | 63.9 |
| GACUUGUCAGGAUAUCUUACAUUUGCAUCGUAGUUACCAUUGGAGAAGGGACAUGAGGAUCACCCAUGUUUGGU | 35.2 | 34.9 | – | – |
| GACUUUUCUGAGGAUAUUGCAUCAUACGAUUUAUAAGAAGGCAGAACAUGAGGAUCACCCAUGUGGGUUUUUAG | 41.7 | 91.1 | – | – |
| GAGAAGUCAGGAUAUGCAUGGCGGGACUUGCGUCGUGGCGUGCAGAAGGGACAUGAGGAUCACCCAUGUGGAGA | 125 | 291 | – | – |
